Assay outcomes deposited in PubChem by several laboratories.
Hits are enriched below; roughly 1.8% of the tested compounds scored in any of these assays.
NR2E3 ag-1 = human photoreceptor-specific nuclear receptor agonism | CHO-S Gal4-NCOR/VP16-NR2E3 two-hybrid, luciferase | inhibition of corepressor binding, % at 3.98 µM | actives 0.35% (n = 360,000) | AID 602229;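 active means inhibition above the mean of all tested compounds plus 3 SD, cut at about 70% in these data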;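 further: higher means lower luciferase signal from less NR2E3 corepressor binding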
Target sequence (Q9Y5X4 whole entry, looked up, the tested form may be a part): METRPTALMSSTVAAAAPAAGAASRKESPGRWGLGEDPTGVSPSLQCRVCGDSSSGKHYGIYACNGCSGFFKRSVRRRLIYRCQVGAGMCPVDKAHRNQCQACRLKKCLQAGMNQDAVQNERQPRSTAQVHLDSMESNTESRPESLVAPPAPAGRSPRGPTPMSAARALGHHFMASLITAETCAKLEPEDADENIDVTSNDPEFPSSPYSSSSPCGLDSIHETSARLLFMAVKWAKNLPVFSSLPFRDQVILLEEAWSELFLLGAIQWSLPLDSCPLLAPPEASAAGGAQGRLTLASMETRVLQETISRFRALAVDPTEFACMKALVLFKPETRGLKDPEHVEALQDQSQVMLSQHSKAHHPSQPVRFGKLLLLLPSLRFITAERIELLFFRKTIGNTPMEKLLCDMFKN
697 NFkB inh = inhibitors of the PMA/ionomycin-induced NF-kB reporter in 697 B cells | 697 B-cell NF-kB luciferase reporter, 16 h | inhibition, % at 4 µM | actives 0.33% (n = 330,000) | AID 435022; in the data active means inhibition above about 35%
Jurkat NFkB inh = inhibitors of the PMA/ionomycin-induced NF-kB reporter in Jurkat cells. actives 0.53% (n = 330,000). inhibition, % at 4 µM. PMA/ionomycin-induced NF-kB luciferase reporter, luminescence; in the data active means inhibition above about 50%
GalR3 antag = human GalR3 antagonism; O60755; HEK293 GalR3-CNG cAMP membrane potential fluorescence; galR3 body fused to GalR1 C-terminus; inhibition, % at 3 µM; actives 0.44% (n = 360,000); AID 651719;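 active means inhibition above the screen-wide average plus 3 SD, cut at about 13% in these data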;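 further: forskolin and galanin both at EC90 stimulate the cells; cAMP rise reported by CNG channel membrane potential dye signal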
Target sequence (O60755 1-299 limits assumed): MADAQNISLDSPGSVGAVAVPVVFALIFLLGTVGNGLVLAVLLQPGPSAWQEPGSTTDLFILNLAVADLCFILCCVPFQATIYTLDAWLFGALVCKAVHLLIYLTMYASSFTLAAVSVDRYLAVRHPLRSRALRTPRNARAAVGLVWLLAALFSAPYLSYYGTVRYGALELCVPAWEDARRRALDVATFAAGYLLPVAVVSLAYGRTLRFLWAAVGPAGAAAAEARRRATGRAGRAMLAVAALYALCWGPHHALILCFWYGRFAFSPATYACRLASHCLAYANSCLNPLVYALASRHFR
NR2E3 ag-2 = agonists of human nuclear receptor NR2E3. Q9Y5X4. GST-NR2E3/biotin-RetCOR TR-FRET, 1536-well. actives 0.12% (n = 320,000). inhibition of corepressor binding, % at 4.78 µM;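 active means percent inhibition above the cutoff of mean plus 3 SD of all tested compounds, set per screening campaign, cut at about 20% in these data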
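System: GST-tagged NR2E3 plus biotinylated RetCOR corepressor; Amount: 1.35 nM GST-tagged NR2E3 final; Dosing: single nominal compound dose of 4.8 µM; Schedule: 5 h incubation at 4 °C; Technique: TR-FRET with europium anti-GST and streptavidin-D2, 340 nm excitation; Controls: biotin wells as high control, 0.6% DMSO wells as low control.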
Gli-Sufu block = Gli-Sufu pathway antagonism; Sufu-KO-LIGHT fibroblasts, Gli luciferase reporter luminescence; inhibition, % at 5 µM; actives 0.74% (n = 340,000); AID 588413;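 active means inhibition above about 55%, limit read from the data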
Jurkat NFkB conf = inhibitors of the PMA/ionomycin-induced NF-kB reporter in Jurkat cells, retest | shares compounds with Jurkat NFkB inh | Jurkat NF-kB luciferase, 16 h | inhibition, % at 4 µM | actives 27% (n = 2,700) | AID 435020;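 active means inhibition reaching about 45% at 4 µM in either replicate, limit read from the data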
697 NFkB conf = inhibitors of the PMA/ionomycin-induced NF-kB reporter in 697 B cells, retest. shares compounds with 697 NFkB inh. 697 B-cell NF-kB luciferase, 16 h. inhibition, % at 4 µM. actives 35% (n = 2,000); in the data active means inhibition mostly above about 28%, no sharp cut-off; inactive means mostly below about 22%
Gli-Sufu confirm = Gli-SUFU antagonism confirmation, single concentration. shares compounds with Gli-Sufu block. Sufu-KO-LIGHT cells, Gli luciferase reporter, luminescence. inhibition, % at 5 µM. actives 40% (n = 2,500);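 active means mean inhibition at 5 µM reaching about 45%, limit read from the data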
SufuKO cytotox = counter-screen for Gli-SUFU antagonists: cytotoxicity; cytotoxicity, % at 5 µM; Sufu-KO-LIGHT cells cytotoxicity, ATP luminescence; shares compounds with Gli-Sufu block; actives 32% (n = 2,500);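 active means mean cytotoxicity at 5 µM above about 25%, limit read from the data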;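 further: cells exposed to compound overnight for roughly 16 to 18 hours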
Wnt3a counter = inhibits Wnt3a reporter, counter-screen for Gli-SUFU antagonists | shares compounds with Gli-Sufu block | Wnt-LIGHT cells, Wnt3a-driven luciferase reporter, luminescence | inhibition, % at 6.25 µM | actives 20% (n = 2,500) | AID 651995;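 active means mean inhibition above about 25%, limit read from the data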
NR2E3 ag conf = NR2E3 agonism confirmed in two-hybrid assay; shares compounds with NR2E3 ag-1; CHO-S mammalian two-hybrid NR2E3-NCOR, luciferase luminescence; inhibition, % at 3.98 µM; actives 51% (n = 2,300);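 active means average inhibition above a cutoff equal to the mean inhibition of all tested compounds plus one SD, cut at about 70% in these data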
GAL4-VP16 luc = counter-screen for NR2E3 agonists: GAL4-VP16 reporter inhibitors | shares compounds with NR2E3 ag-1 | CHO-S GAL4-VP16 luciferase reporter, luminescence | inhibition, % at 3.98 µM | actives 29% (n = 2,300) | AID 624379;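 active means mean inhibition above a cutoff equal to the average over all tested compounds plus one standard deviation, cut at about 70% in these data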;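 further: luciferase from a UAS reporter driven by GAL4-VP16 transactivation; higher means less reporter light so more repression of VP16 activity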
GalR3 antag conf = confirmation of human galanin receptor 3 antagonists | shares compounds with GalR3 antag | HEK293 GalR3 CNG cAMP biosensor, membrane potential fluorescence; galR3 fused to GalR1 carboxy tail; challenged with forskolin and galanin at EC90 | inhibition, % at 3 µM | actives 59% (n = 1,600);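 active means inhibition above the primary screen's cutoff, the mean inhibition of all screened compounds plus 3 SD, cut at about 13% in these data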
CNG parental = parental cell agonism counter-screen for GalR3 antagonists | shares compounds with GalR3 antag | HEK293-CNG parental cells, cAMP membrane potential fluorescence; normalised: DMSO wells 0%, forskolin wells 100% | activation, % at 3 µM | actives 10% (n = 1,600); in the data active means activation above about 1.3%
Large screens that a line does not name were inactive (follow-up assays come after a bar, where shown).

Cc1ccc(S(=O)(=O)NCc2ccncc2)cc1C	Jurkat NFkB inh 52, GalR3 antag 88, Gli-Sufu block 74 | Jurkat NFkB conf 55 | Gli-Sufu confirm 73 | SufuKO cytotox 26 | Wnt3a counter 36 | NR2E3 ag conf 92 | GAL4-VP16 luc 76 | GalR3 antag conf 105 | CNG parental inactive
O=C(c1ccc(=O)[nH]c1)N1CCN(S(=O)(=O)c2ccc(Cl)cc2)CC1	none | Gli-Sufu confirm inactive | SufuKO cytotox inactive | Wnt3a counter inactive
COc1ccc(C(=O)N2CCN(c3ccc([N+](=O)[O-])c(NCCc4ccc(OC)c(OC)c4)c3)CC2)cc1	Jurkat NFkB inh 73, GalR3 antag 24, Gli-Sufu block 79 | Jurkat NFkB conf 75 | Gli-Sufu confirm 76 | SufuKO cytotox 32 | Wnt3a counter inactive | GalR3 antag conf 92 | CNG parental inactive
O=C(Nc1ccc(S(=O)(=O)N2CCCCC2)cc1)c1ccc(CN2CCc3ccccc3C2)cc1	Jurkat NFkB inh 80, GalR3 antag 106 | Jurkat NFkB conf 78 | GalR3 antag conf 105 | CNG parental inactive
COC(=O)c1[nH]c2cc(OC)ccc2c1NC(=O)CN1CCC(C(N)=O)CC1	none
COc1ccc(CCNc2ncnc3sccc23)cc1OC	NR2E3 ag-1 90, 697 NFkB inh 75, Jurkat NFkB inh 64, GalR3 antag 73, Gli-Sufu block 75 | Jurkat NFkB conf 67 | 697 NFkB conf 92 | Gli-Sufu confirm 80 | SufuKO cytotox 43 | Wnt3a counter 41 | NR2E3 ag conf 98 | GAL4-VP16 luc 90 | GalR3 antag conf 129 | CNG parental inactive
C[n+]1c2n(c3ccccc31)N=C(c1cc(C(C)(C)C)c(O)c(C(C)(C)C)c1)CS2	Jurkat NFkB inh 52, GalR3 antag 19, Gli-Sufu block 89 | Jurkat NFkB conf inactive | GalR3 antag conf 30 | CNG parental 17
Cc1ccc(OCCC(=O)N2CCN(c3ccc(O)cc3)CC2)cc1	none | Gli-Sufu confirm inactive | SufuKO cytotox inactive | Wnt3a counter inactive
O=C(c1ccc(S(=O)(=O)N2CCCC2)cc1)N1CCCCCC1	none
Cc1ccc(N2C(=O)CC(C)CC2=O)cc1	none
O=S(=O)(c1ccc2c(c1)OCCO2)N1CCN(c2ncnc3sccc23)CC1	NR2E3 ag-1 87, Jurkat NFkB inh 52, GalR3 antag 100, Gli-Sufu block 64 | Jurkat NFkB conf 54 | Gli-Sufu confirm 61 | SufuKO cytotox 48 | Wnt3a counter inactive | GalR3 antag conf 111 | CNG parental inactive
O=S(=O)(Nc1nc2ccccc2nc1NCC1CCCO1)c1ccccc1 (configuration not stated)	none
Cc1cn(CC(=O)N2CCN(c3ccccn3)CC2)c(=O)[nH]c1=O	none (no result: 697 NFkB inh, Jurkat NFkB inh, NR2E3 ag-2)
Cc1cc(/C=N/n2cnnc2)c(C)n1-c1ccc(OCc2ccc(Cl)cc2)cc1	NR2E3 ag-1 102, Jurkat NFkB inh 52, GalR3 antag 41, Gli-Sufu block 63 | Jurkat NFkB conf inactive | NR2E3 ag conf 98 | GAL4-VP16 luc 87 | GalR3 antag conf 64 | CNG parental inactive
CCC1CCCCN1C(=O)c1cc(COc2ccc3ncccc3c2)on1 (configuration not stated)	NR2E3 ag-1 83, Jurkat NFkB inh 58, GalR3 antag 71, Gli-Sufu block 72 | Jurkat NFkB conf 60 | Gli-Sufu confirm 72 | SufuKO cytotox 35 | Wnt3a counter inactive | NR2E3 ag conf 96 | GAL4-VP16 luc 87 | GalR3 antag conf 112 | CNG parental inactive
Cc1oc(-c2ccc(Cl)cc2)nc1CS(=O)CC(=O)NCCCN1CCN(Cc2ccccc2)CC1 (configuration not stated)	Jurkat NFkB inh 65, GalR3 antag 69 | Jurkat NFkB conf inactive | GalR3 antag conf 110 | CNG parental 2.0
Cn1nc(C(C)(C)C)cc1C(=O)NCc1cc(F)cc2c1OCOC2	NR2E3 ag-1 78, Jurkat NFkB inh 65, GalR3 antag 95, Gli-Sufu block 58 | Jurkat NFkB conf 60 | Gli-Sufu confirm 70 | SufuKO cytotox 26 | Wnt3a counter 37 | NR2E3 ag conf 95 | GAL4-VP16 luc 77 | GalR3 antag conf 111 | CNG parental inactive
Cc1cccc(Cc2cnc(N3C(=N)SC(c4ccccc4)C3=O)s2)c1 (configuration not stated)	none
CC(=O)Nc1ccccc1OCC(=O)c1cc(C)n(Cc2cccs2)c1C	NR2E3 ag-1 90, 697 NFkB inh 96, Jurkat NFkB inh 56, GalR3 antag 83, Gli-Sufu block 79 | Jurkat NFkB conf 58 | 697 NFkB conf 65 | NR2E3 ag conf 93 | GAL4-VP16 luc 73 | GalR3 antag conf 98 | CNG parental inactive
COC(=O)C1=C(C)N(C)C(=NCc2ccc(OC)cc2)NC1c1ccc(F)cc1 (configuration not stated)	none (no result: NR2E3 ag-1, 697 NFkB inh, Jurkat NFkB inh, NR2E3 ag-2, Gli-Sufu block)
Cc1noc(C)c1C(=O)OC(C)C(=O)N(C)c1ccccc1 (configuration not stated)	none
Cc1nc(SCc2ccc(Cl)c(Cl)c2)ncc1C(=O)O	none | NR2E3 ag conf inactive | GAL4-VP16 luc inactive
